Here are results for two molecules from ChEMBL document CHEMBL4014346, “Lead Optimization Generates CYP11B1 Inhibitors of Pyridylmethyl Isoxazole Type with Improved Pharmacological Profile for the Treatment of Cushing's Disease” (J Med Chem, 2017).

In data set [1] the target is T1, CYP1A2 (Homo sapiens, UniProt P05177).
T1 sequence (P05177 whole entry): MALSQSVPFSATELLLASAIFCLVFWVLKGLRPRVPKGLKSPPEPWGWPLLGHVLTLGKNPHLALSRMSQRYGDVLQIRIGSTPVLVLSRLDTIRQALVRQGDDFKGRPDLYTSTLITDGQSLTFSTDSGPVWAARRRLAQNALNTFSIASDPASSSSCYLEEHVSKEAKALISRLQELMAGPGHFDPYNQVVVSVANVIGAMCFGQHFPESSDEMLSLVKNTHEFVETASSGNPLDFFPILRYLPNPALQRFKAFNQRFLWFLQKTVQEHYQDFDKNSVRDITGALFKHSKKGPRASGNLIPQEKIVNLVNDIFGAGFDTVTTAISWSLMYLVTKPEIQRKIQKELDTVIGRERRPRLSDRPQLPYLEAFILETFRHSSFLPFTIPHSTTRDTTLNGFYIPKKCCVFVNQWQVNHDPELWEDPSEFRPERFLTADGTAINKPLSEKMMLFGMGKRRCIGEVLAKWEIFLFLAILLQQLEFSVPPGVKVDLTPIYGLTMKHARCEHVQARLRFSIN
As to the kind of experiment: Inhibition of recombinant human CYP1A2 expressed in baculovirus infected insect cell microsomes at 1 uM relative to control. The format is ADME. In short, it runs like this: (§1)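 Recombinant human CYP1A2, 2B6, 2C9, 2C19, 2D6 and 3A4 in baculovirus-infected insect-cell microsomes, assayed per kit instructions; test compound at 1 µM, percent inhibition.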

For data set [2], the target named is CYP3A4 (Homo sapiens, UniProt P08684). As to the kind of experiment: Inhibition of recombinant human CYP3A4 expressed in baculovirus infected insect cell microsomes at 1 uM relative to control. Type of data set: ADME. In short, it runs like this:
as §1

Data set [3] can be described thus: Half life in rat liver S9 fractions at 1 uM in presence of NADPH/UDPGA by LC-MS/MS analysis. Type of data set: ADME, tissue-based. The essentials:
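Samples taken at 0, 5, 15 and 60 min, stopped with cold acetonitrile containing internal standard. Remaining parent measured by LC-MS/MS.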

Data set [4] addresses T2, CYP19A1 (Homo sapiens, UniProt P11511).
T2 sequence (P11511 whole entry): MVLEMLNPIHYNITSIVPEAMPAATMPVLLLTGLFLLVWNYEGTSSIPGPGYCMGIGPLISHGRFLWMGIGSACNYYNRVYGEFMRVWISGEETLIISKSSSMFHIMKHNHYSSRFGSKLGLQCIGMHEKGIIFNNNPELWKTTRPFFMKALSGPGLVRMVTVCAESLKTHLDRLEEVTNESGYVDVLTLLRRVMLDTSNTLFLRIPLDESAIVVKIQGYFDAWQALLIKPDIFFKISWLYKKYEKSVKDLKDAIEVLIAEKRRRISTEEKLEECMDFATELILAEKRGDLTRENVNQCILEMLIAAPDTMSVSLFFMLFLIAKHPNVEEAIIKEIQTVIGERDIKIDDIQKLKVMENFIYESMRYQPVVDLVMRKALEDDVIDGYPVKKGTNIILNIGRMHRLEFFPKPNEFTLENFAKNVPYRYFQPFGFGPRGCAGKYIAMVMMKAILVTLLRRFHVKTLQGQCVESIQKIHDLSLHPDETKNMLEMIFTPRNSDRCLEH
As to the kind of experiment: Inhibition of human placental microsomal CYP19A1 at 2 uM using [1beta-3H]-androstenedione as substrate after 20 mins in presence of NADPH by scintillation spectrometric method relative to control. The format is ADME. The settings on record: placental microsomes, probe [1beta-3H]-androstenedione. In short, it runs like this: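 Human placental microsomal CYP19A1; [1β-³H]androstenedione (500 nM) as substrate; test compounds at 2 µM; fadrozole and aminoglutethimide as references.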

Data set [5] deals with CYP2D6 (Homo sapiens, UniProt P10635). As to the kind of experiment: Inhibition of recombinant human CYP2D6 expressed in baculovirus infected insect cell microsomes at 1 uM relative to control. The format is ADME. The essentials:
as §1

Data set [6] deals with CYP2C19 (Homo sapiens, UniProt P33261). Nature of the data set: Inhibition of recombinant human CYP2C19 expressed in baculovirus infected insect cell microsomes at 1 uM relative to control. Type of data set: ADME. The essentials: as §1
CYP2C19, sequence (P33261 whole entry): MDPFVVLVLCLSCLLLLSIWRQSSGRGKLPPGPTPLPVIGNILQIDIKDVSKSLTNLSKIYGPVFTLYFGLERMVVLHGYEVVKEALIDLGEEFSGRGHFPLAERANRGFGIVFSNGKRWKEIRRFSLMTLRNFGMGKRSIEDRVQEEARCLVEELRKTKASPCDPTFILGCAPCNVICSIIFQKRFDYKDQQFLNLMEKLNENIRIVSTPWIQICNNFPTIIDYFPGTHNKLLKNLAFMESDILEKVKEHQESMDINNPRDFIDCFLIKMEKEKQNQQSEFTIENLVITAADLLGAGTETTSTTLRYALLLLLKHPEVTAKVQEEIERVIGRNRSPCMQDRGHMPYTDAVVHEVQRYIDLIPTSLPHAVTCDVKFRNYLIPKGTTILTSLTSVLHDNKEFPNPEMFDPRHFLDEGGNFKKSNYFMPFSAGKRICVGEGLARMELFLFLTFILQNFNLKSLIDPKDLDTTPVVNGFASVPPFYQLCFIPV
In data set [7] the target is T3, CYP17A1 (Homo sapiens, UniProt P05093).
T3 sequence (P05093 whole entry): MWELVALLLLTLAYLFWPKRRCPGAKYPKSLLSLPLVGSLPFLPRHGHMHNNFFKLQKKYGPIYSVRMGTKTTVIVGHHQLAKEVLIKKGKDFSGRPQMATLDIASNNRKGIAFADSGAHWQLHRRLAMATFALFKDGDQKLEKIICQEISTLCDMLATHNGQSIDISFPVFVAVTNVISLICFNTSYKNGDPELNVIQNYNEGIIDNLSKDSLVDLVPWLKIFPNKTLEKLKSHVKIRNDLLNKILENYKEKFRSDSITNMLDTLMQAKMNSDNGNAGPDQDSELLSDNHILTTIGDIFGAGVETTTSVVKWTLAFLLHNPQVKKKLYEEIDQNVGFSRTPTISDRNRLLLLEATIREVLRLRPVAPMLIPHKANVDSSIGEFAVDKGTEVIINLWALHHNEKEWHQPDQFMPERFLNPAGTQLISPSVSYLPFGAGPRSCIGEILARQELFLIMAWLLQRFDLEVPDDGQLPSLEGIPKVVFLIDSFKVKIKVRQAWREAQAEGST
Nature of the data set: Inhibition of human CYP17A1 expressed in Escherichia coli membranes at 2 uM using [3H]-progesterone as substrate after 30 mins in presence of NADPH by HPLC analysis relative to control. The settings on record: Escherichia coli membranes expressing human CYP17A1, probe [3H]-progesterone. The format is ADME, cell membranes. In short, it runs like this:
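Human CYP17A1 expressed in E. coli; [³H]-progesterone (25 µM) as substrate with NADPH cofactor; test compounds at 2 µM; abiraterone and ketoconazole as references.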

Data set [8] can be described thus: Cytotoxicity against HEK293 cells assessed as reduction in cell viability after 66 hrs by MTT assay. The format is cell-based. The settings on record: human. The essentials: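 HEK293 cells seeded at 2x10⁵ per well; 4 h later, compound added at 100–6.25 µM in quadruplicate in 1% DMSO. MTT read-out at 570 nm after 66 h against vehicle control; IC20 derived by curve fitting.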

The nature of data set [9]: Aqueous solubility of the compound in 2% DMSO up to 24 hrs. Type of data set: physicochemical.
Data set [10] has as its system Salmonella typhimurium. Nature of the data set: Mutagenicity in Salmonella typhimurium TA98 up to 100 uM in presence of rat liver S9 fraction by Ames 2 assay. Type of data set: toxicity. The settings on record: salmonella enterica subsp. enterica serovar typhimurium. In short, it runs like this: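 AMES II kit with Salmonella typhimurium TA98 and TA7001–TA7006, run with or without rat liver S9 fraction according to the kit instructions.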

Data set [11] can be described thus: Plasma concentration in Sprague-Dawley rat at 100 mg/kg, po administered as single dose after 1 hr by HPLC-MS/MS analysis. Type of data set: ADME, organism-based. In short, it runs like this:
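One female Sprague-Dawley rat dosed orally with a suspension in 0.5% porcine gelatin/5% mannitol in water, under 2% isoflurane. Tail-vein blood in citrate; plasma precipitated with acetonitrile containing diphenhydramine internal standard and quantified by HPLC-MS/MS.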

A short description of data set [12]: Clearance in Sprague-Dawley rat at 5 mg/kg, iv administered as single dose by HPLC-MS/MS analysis. Type of data set: ADME, organism-based. The settings on record: in vivo. The essentials:
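Female Sprague-Dawley rats (244–299 g), 2 animals; single iv dose in PEG300/ethanol/water (60/10/30), under 2% isoflurane anesthesia. Tail-vein blood taken into sodium citrate, plasma spun down, precipitated with acetonitrile containing diphenhydramine internal standard, analysed by HPLC-MS/MS with duplicate injections. Mean parameters from noncompartmental analysis.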

CYP3A4, sequence (P08684 whole entry): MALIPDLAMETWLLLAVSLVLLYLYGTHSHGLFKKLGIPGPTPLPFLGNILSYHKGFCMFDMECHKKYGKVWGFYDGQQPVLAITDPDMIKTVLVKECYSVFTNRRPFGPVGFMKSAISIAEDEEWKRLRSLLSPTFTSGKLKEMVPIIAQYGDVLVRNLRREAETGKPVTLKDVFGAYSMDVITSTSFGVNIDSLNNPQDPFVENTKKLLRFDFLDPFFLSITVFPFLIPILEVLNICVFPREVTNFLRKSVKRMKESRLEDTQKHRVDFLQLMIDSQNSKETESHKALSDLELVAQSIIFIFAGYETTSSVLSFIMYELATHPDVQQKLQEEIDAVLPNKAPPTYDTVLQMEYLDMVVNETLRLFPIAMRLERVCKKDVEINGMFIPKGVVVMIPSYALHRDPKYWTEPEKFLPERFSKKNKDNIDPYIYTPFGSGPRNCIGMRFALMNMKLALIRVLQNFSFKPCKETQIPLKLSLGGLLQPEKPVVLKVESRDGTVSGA
CYP2D6, sequence (P10635 whole entry): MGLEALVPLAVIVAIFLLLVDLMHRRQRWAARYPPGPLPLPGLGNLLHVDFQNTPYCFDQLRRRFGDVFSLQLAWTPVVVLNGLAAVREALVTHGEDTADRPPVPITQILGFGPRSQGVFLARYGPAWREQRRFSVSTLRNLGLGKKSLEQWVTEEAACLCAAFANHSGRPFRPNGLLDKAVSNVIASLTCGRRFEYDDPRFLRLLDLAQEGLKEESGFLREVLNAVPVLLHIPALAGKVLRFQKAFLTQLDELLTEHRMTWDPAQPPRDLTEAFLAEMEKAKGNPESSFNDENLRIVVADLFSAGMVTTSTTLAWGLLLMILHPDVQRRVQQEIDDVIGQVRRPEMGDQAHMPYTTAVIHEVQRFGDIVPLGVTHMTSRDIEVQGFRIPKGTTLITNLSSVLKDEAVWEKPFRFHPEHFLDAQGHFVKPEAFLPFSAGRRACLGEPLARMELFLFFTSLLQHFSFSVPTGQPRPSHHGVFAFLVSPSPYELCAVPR

With `Cc1cncc(Cc2cc(-c3ccccc3)no2)c1`, the inhibition at 1 µM in data set [1] was determined as 54%; in data set [2] it was 61%; in [5], 0%; in data set [6], 8%. In addition, the half-life at 1 µM in [3] was 30 min. In [4], the inhibition at 20 min, 2 µM is not above 9%. Moreover, the inhibition at 0.5 h, 2 µM in data set [7] is not above 9%. The IC20 at 66 h in [8] was 28 µM. In [9], this molecule had a solubility at 24 h of more than 200 µM. Also, the Activity entry in data set [10] is reported as “Non-Toxic”. The concentration at 1 h in data set [11] is 2.5 µM.
`COc1cncc(Cc2cc(-c3ccccc3)no2)c1` showed a clearance in data set [12] of 22.6 mL/min/kg. Also, the inhibition at 1 µM is 23% in data set [1], 33% in data set [2], 8% in [5] and 17% in data set [6]. The half-life at 1 µM in data set [3] came to 23 min. For the same molecule, in [4], the inhibition at 20 min, 2 µM was not above 9%. The inhibition at 0.5 h, 2 µM in data set [7] was not above 9%. Besides, the IC20 at 66 h in data set [8] turned out to be 42 µM. The same molecule had a solubility at 24 h in data set [9] of more than 200 µM. In addition, the Activity result in data set [10] is reported as “Non-Toxic”. Further, in data set [11], the concentration at 1 h was 19.7 µM.
